# Screens: PubChem, several laboratories
# Sampled rows, rich in hits. Any-hit rate of the full collection: about 4.9%.
# WT yeast gro inh: growth inhibition of WT yeast, mitochondrial fusion screen; mitochondrial fusion phenotypic screen, WT strain; inhibition, % at 10 µM; 190,000 compounds, 2.1% hits; in the data active means inhibition above about 58%; tested in S. cerevisiae
# NPY Y1 blocker: antagonists of human neuropeptide Y receptor Y1. P25929. HEK293-CNG Y1 cells, membrane potential fluorescence; NPY at EC95, then isoproterenol. inhibition, % at 3.6 µM. 200,000 compounds, 1% hits. AID 1040;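 active means inhibition above the campaign mean inhibition of all tested compounds plus 3 SD, cut at about 20% in these data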;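 further: 0% = DMSO wells given NPY plus isoproterenol and 100% = isoproterenol alone without NPY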
#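 Assay system: HEK293 Y1/CNG channel cell line; Doses: single compound dose of 3.6 µM, 0.4% DMSO; Timing: dye 3 h, compound 60 min room temperature, stimulation 45 min; Technique: Membrane-potential fluorescent dye readout; Measure: % inhibition of NPY effect.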
# NPY-Y2 antag: blocks the human neuropeptide Y Y2 receptor; NPY-Y2 expressing cells, antagonist mode; P49146; 140,000 compounds, 0.99% hits; inhibition, % at 2.7 µM; in the data active means inhibition above about 17%;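 further: 0% = vehicle with agonist challenge and 100% = reference antagonist with challenge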
# Target sequence (P49146 whole entry, looked up): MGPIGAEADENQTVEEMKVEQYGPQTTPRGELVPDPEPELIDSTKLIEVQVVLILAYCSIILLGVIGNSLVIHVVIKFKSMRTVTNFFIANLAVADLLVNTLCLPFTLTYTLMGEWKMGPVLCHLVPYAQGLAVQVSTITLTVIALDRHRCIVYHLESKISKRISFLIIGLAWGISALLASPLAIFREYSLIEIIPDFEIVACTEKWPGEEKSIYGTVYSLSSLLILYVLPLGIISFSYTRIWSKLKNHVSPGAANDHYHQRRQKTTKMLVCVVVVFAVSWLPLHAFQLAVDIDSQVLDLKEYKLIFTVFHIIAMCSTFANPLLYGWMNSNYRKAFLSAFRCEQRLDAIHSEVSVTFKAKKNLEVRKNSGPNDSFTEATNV
# NPY-Y1 PAM-ag: potentiates or activates human NPY-Y1 receptor | NPY-Y1 expressing cells, potentiator/agonist activation | 220,000 compounds, 0.37% hits | AID 1304 | P25929 | activation, % at 3.6 µM; in the data active means activation above about 33%, passing the limit was not always enough;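 further: cells stimulated with NPY at EC10 then isoproterenol at EC100; 0% = low agonist plus stimulus and 100% = saturating agonist plus stimulus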
# NPY-Y2 PAM-ag: human NPY-Y2 potentiation or agonism, primary screen | P49146 | activation, % at 3.6 µM | cells expressing NPY-Y2, potentiator/agonist read-out | AID 1359 | 220,000 compounds, 0.45% hits; in the data active means activation above about 27%;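 further: cells stimulated with NPY near EC25 plus isoproterenol at EC100; 0% = vehicle plus submaximal agonist and 100% = vehicle plus saturating agonist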
# RAM inhibit: blocks the yeast RAM network; inhibition, % at 50 µM; AID 868; 190,000 compounds, 1.8% hits; S. cerevisiae dse1pr::URA3 reporter, 5-FOA growth OD615, 2 d; analog-sensitive cbk1-as2 kinase mutant strain;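 active means inhibition above a set limit, 3 SD over mean compound inhibition, cut at about 8.4% in these data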;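 further: 0% = DMSO-only wells with no growth and 100% = 10 µM 1-NA-PP1 full growth; inhibition rescues growth on 5-FOA so higher OD means more RAM inhibition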
# Numbers without * were called inactive; . = not tested or not shown.
SMILES,WT yeast gro inh,NPY Y1 blocker,NPY-Y2 antag,NPY-Y1 PAM-ag,NPY-Y2 PAM-ag,RAM inhibit
O=C(OCn1ncc(Br)c(Br)c1=O)c1c(F)cccc1F,81,1,0,-13,-13,-1
O=C(COC(=O)c1ccc(Cl)c(S(=O)(=O)N2CCc3ccccc3C2)c1)Nc1ncc(Cl)cc1Cl,-2,3,5,-18,-2,10*
COc1cc(C(=O)NCc2nnc(SCC(=O)Nc3cccc(C)c3)o2)cc(OC)c1OC,-16,-2,2,-18,-8,6
Cc1ccc(C)c(C(=O)COC(=O)c2cc(Cl)nc3ccccc23)c1,30,1,9,-10,-4,9.6*
COc1ccc(OC)c(NC(=O)c2cc3c(Cl)nc4ccccc4c3s2)c1,-36,11,5,-18,-12,9.9*
Cc1c(C(c2cccs2)c2c(C)n(C)n(-c3ccccc3)c2=O)c(=O)n(-c2ccccc2)n1C,.,.,.,4,7,.
CC[C@@H](C(=O)n1nc(C)cc1C)[C@H](NS(=O)(=O)c1ccc(C)cc1)c1ccccc1,-11,-11,-1,-7,-5,10.0*
C=CCn1c(SCc2ccc(Cl)cc2)nc2cc(C(=O)N3CCC(C(N)=O)CC3)ccc2c1=O,14,1,3,-4,-11,1
CCOc1ccc(-c2nc(N)ncc2Oc2ccccc2Br)c(O)c1,92*,10,1,-4,-8,4
CCCS(=O)(=O)c1nnnn1-c1cccc(OC)c1,76*,-6,0,-15,-20,-1
COc1ccc(OCc2nc3c4c(ncn3n2)-c2ccccc2CC42CCCC2)cc1,3,-1,7,-13,-18,5
CC1=CC(C)(C)NC(=S)N1c1ccc(C)cc1,-13,-8,1,-20,1,0
CC1(CCc2ccccc2)NC(=S)N(c2ccccc2)N1 (configuration not stated),9,1,1,-6,2,0
CCCCn1c(=N)n(CC(O)COc2ccccc2)c2ccccc21 (configuration not stated),33,34*,26*,-58,-60,2
Cc1ccc(CN(C#N)c2nc(C)cc(C)n2)cc1,-9,-2,4,-10,-4,1
COC(=O)c1cc(-c2ccccc2)c2c(=O)n(C)c(=O)n(C)c2n1,-4,0,.,25,8,0
O=c1c2sccc2nc(SCc2cc(=O)n3cc(Br)ccc3n2)n1Cc1ccccn1,7,4,.,-10,-1,5
COc1cc(C=C(C(C)=O)C(C)=O)ccc1O,-10,3,2,8,6,0
Cc1ccccc1OCc1nc2c3c(ncn2n1)-c1ccccc1CC31CCCC1,16,2,3,-17,5,11*
COc1ccc(CC(=O)NCCc2ccc(Cl)cc2Cl)cc1,2,2,.,-26,-6,0
COc1ccc(CNC(=O)Nc2cccc(C)c2)cc1,9,-2,4,-20,6,1
C=CCNC1=C(Cl)C(=O)N(c2ccccc2Cl)C1=O,-10,3,1,-6,-15,8.9*
COc1ccc(/C=N/NC(=O)C(Cc2c[nH]c3ccccc23)NC(=O)OCC(C)C)cc1[N+](=O)[O-] (configuration not stated),20,35*,33*,-66,-26,5
O=C(CSc1c(Cl)cccc1Cl)N1CCC(c2nc3ccccc3s2)CC1,-1,4,9,7,13,9.4*
COc1cc2c(cc1OC)C(=S)NC(C)(C)C2,-25,-3,8,103*,46*,-1
SMILES,WT yeast gro inh,NPY Y1 blocker,NPY-Y2 antag,NPY-Y1 PAM-ag,NPY-Y2 PAM-ag,RAM inhibit
COCCC(=O)Nc1ccc2c(c1)CN(C(=O)CSC)CC2,.,.,.,-14,-3,.
CCCCNS(=O)(=O)c1ccc2nc(SCC(=O)Nc3ccccc3Cl)[nH]c2c1,11,0,2,9,12,9.4*
COc1ccc(OCCNc2cc(N3CCOCC3)ccc2[N+](=O)[O-])cc1,5,-2,-1,6,-6,4
Cc1ccc(-c2c(C(=O)Nc3ccccc3C)c(C)[nH]c(=S)c2C#N)o1,0,9,.,8,-16,8.5*
COc1ccccc1C(CCNS(=O)(=O)c1ccc(C)cc1)c1ccco1 (configuration not stated),43,2,3,8,-5,10.0*
c1ccc2c(c1)oc1c(N3CCN(Cc4ccc5c(c4)OCO5)CC3)ncnc12,76*,11,10,-24,-18,0
CC(C)=CCCC(C)CN1CCC(N2CCC(C(=O)N3CCCC3)CC2)CC1 (configuration not stated),6,12,.,-18,-16,0
Cc1cccc(CC2S/C(=N/N=C/c3ccco3)N(c3ccccc3)C2=O)c1 (configuration not stated),6,1,1,-5,-16,11*
O=C(OCc1nnc(-c2ccc(Cl)cc2)o1)c1ccncc1,3,1,0,13,12,4
CC(C)(C)n1cnc2cc(NS(=O)(=O)c3ccccc3)ccc21,-8,-1,-2,9,6,-1
O=C(c1cc(-c2ccc(Cl)cc2)n(-c2ccc(Cl)c(Cl)c2)n1)N1CCOCC1,66*,12,1,15,-2,4
C/C(=N\NC(=O)Cn1cc([N+](=O)[O-])cn1)c1ccc(O)cc1,.,.,.,-7,0,.
CC1(CCc2ccccc2)NC(=S)N(c2ccc(Cl)cc2)N1 (configuration not stated),59*,1,2,9,3,0
S=C(NCCCN1CCOCC1)N1CCN(c2nc(-c3ccccc3)cs2)CC1,13,-5,.,-5,0,1
Cc1nc(NCc2ccco2)c2c3c(sc2n1)CCC3,-3,10,10,0,4,1
COc1ccc(-c2cc(C(=O)c3c(N)n(C)c(=O)n(C)c3=O)c3ccccc3n2)cc1OC,19,0,.,-9,2,2
Cc1ccc(C(=O)/C=C/c2cn(CN3CCN(C)CC3)c3ccccc23)cc1,84*,3,-1,2,-2,1
COc1cc(C(=O)N/N=C(\c2ccccc2)c2ccccn2)cc(OC)c1OC,3,-1,0,-27,-13,2
COC(=O)Cc1cn(-c2ncc(C(F)(F)F)cc2Cl)c2ccccc12,84*,7,6,-35,-5,3
CC1C(c2ccccc2)N(C)C(c2ccccc2)CC1(O)c1ccccc1 (configuration not stated),58*,9,2,-44,-14,0
CCC1(c2ccc(Cl)cc2)NC(=S)N(c2ccc(C)cc2)N1 (configuration not stated),68*,5,-1,14,-2,0
COc1ccc(CNc2ccc3cn[nH]c3c2)c(OC)c1OC,-1,5,1,7,8,2
COC(=O)c1ccc(/C=N/N2CCN(Cc3ccc(C)cc3C)CC2)cc1,17,-3,1,2,2,0
CN(C(=O)c1ccc2c(Cl)c3c(nc2c1)CCC3)c1ccccc1,37,0,4,-5,-6,0
